Screening results as filed in PubChem.
The list is not random: actives were taken first. Their share in the collection is about 0.68%.
Furin inhibitor – human furin inhibitors, primary screen, biochemical, fluorescence intensity. purified furin, fluorogenic substrate cleavage. inhibition, % at 20 µM or 30 µM. P09958. hit rate 0.061% among 220,000; in the data active = inhibition above about 25%
TNAP act hiacc – TNAP activators at high phosphate acceptor level, primary screen, biochemical, luminescence, uHTS | Alkaline phosphatase, tissue-nonspecific isozyme (Homo sapiens), P05186 | purified TNAP, CDP-star luminescence, 1 M DEA, 30 min; stronger effect = higher value; 0 = EDTA background, 1 = DMSO-only activity | activation factor at 20 µM | 200,000 tested, under 10 active | AID 1136, 2008;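 active = activation factor at least 2 at 20 µM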
Target sequence (P05186 whole entry, looked up): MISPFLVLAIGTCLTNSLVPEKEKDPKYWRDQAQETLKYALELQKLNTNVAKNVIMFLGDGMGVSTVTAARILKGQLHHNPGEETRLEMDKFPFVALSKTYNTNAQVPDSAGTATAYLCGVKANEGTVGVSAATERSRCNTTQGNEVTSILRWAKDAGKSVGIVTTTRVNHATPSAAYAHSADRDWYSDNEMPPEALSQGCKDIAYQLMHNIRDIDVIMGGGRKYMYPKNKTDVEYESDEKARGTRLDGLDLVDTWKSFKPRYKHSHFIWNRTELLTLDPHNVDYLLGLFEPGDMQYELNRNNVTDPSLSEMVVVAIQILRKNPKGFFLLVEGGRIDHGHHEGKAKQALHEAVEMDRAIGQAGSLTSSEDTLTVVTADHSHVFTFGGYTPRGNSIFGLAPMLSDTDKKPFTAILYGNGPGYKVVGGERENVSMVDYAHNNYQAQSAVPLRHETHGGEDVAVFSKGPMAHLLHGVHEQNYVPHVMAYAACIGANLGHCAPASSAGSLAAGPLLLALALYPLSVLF
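Control set: EDTA negative control, DMSO positive control / Assay system: human TNAP / Quantity: TNAP 1/800 final / Evaluation: TNAP activation factor scaled between EDTA and DMSO control wells / Measured by: luminescent substrate turnover signal / Compound dosing: one dose, 20 µM / Times: 30 min enzyme reaction at room temperature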
Pf gamet viab – late stage P. falciparum gametocyte viability inhibitors, primary screen, ATP luminescence, HTS | AID 743093, 2013 | P. falciparum stage V gametocytes, 24 h | inhibition, % at 10.9 µM | hit rate 0.065% among 150,000;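 active = inhibition above the mean plus 3 SD of compounds within the control limits, set per campaign, cut at about 38% in these data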
TNAP inh hi DEA – human TNAP enzyme inhibitors, primary screen, biochemical, luminescent, high phosphate acceptor level, uHTS | purified TNAP, CDP-star luminescence, 1 M DEA | inhibition, % at 20 µM | hit rate 0.03% among 200,000 | AID 1135, 2008;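 active = over 50% inhibition of tissue-nonspecific alkaline phosphatase at 20 µM in the single-dose screen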
HMGR II inh – inhibitors of E. faecalis class II HMGR, primary screen, biochemical, Enterococcus faecalis; purified E. faecalis HMGR, NADPH absorbance 340 nm kinetic; hit rate 0.41% among 190,000; HMG-CoA reductase (Enterococcus faecalis, mvaE); inhibition, % at 10 µM;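 active = inhibition above a set limit, the median over all tested compounds plus 3 SD, cut at about 9.5% in these data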;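 note: enzyme runs in reverse so mevalonate oxidation gives rising NADPH absorbance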
TNAP inh noacc – human TNAP enzyme inhibitors, primary screen, biochemical, luminescent, no phosphate acceptor, uHTS; Alkaline phosphatase, tissue-nonspecific isozyme (Homo sapiens), P05186; purified TNAP, CDP-star luminescence, 30 min; inhibition, % at 20 µM; hit rate 0.26% among 200,000; AID 1012, 2008;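 active = tissue-nonspecific alkaline phosphatase inhibition above about 50% at 20 µM in the single-dose screen, limit read from the data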
Large screens that a line does not name were inactive.

COc1ccc(N2C(=O)CC(N3CCC(n4c(=O)[nH]c5ccccc54)CC3)C2=O)cc1 (centres undefined)	none (no result: Pf gamet viab)
Cn1c(=O)cc(OCC(=O)N2CCN(C3CCCCC3)CC2)c2ccccc21	none (no result: Pf gamet viab)
CN[C@@H]1C[C@@H](c2ccc(Cl)c(Cl)c2)c2ccccc21	none (no result: Furin inhibitor, Pf gamet viab)
Cc1ccccc1-n1c(O)c(C=Nc2ccc3c(c2)OCO3)c(=O)[nH]c1=O	Furin inhibitor 27
O=[N+]([O-])/C(Cl)=C1\NCCN1Cc1ccc(Cl)nc1	HMGR II inh 14
CCOc1ccc2nc(N=Nc3c(O)[nH]c(=S)[nH]c3=O)sc2c1	TNAP inh hi DEA 53
CCOc1ccc2nc(N=Nc3c(O)[nH]c(=O)[nH]c3=O)sc2c1	none (no result: TNAP act hiacc, TNAP inh hi DEA, HMGR II inh, TNAP inh noacc)
O=C(c1cccc2ccccc12)C1CCCN(C2CCC2)C1 (centres undefined)	none
CCC1(C(=O)c2ccccc2)C2c3ccccc3OC(=O)C21C(C)=O (centres undefined)	none (no result: TNAP act hiacc, TNAP inh hi DEA, HMGR II inh, TNAP inh noacc)
Oc1cc2c(cc1O)[C@H]1c3ccccc3CN[C@@H]1CC2	TNAP inh noacc 92 (no result: Furin inhibitor, Pf gamet viab)
COc1cccc(-n2c(/C=C/c3ccc(O)c(O)c3)nc3ccccc3c2=O)c1	TNAP inh noacc 84
CC(C)[N+](C)(CCC(C(N)=O)(c1ccccc1)c1ccccc1)C(C)C	none (no result: Furin inhibitor, Pf gamet viab)
Oc1ccccc1/C=N/NP(=S)(c1ccccc1)c1ccccc1	none
CCN1CCN(C(=O)Cc2ccccc2OC)CC1	HMGR II inh 14
O=c1[nH]c2ccccc2n1CCCN1CCC(n2c(=O)[nH]c3cc(Cl)ccc32)CC1	TNAP inh noacc 70 (no result: Pf gamet viab)
COc1ccc(CN2C(=O)NC(=O)/C(=C\c3ccco3)C2=O)cc1	HMGR II inh 12
COc1ccc(-n2c(/C=C/c3ccc(O)cc3)nc3ccccc3c2=O)cc1	none (no result: Furin inhibitor, TNAP act hiacc, TNAP inh hi DEA, HMGR II inh, TNAP inh noacc)
